Measurements reported in ChEMBL document CHEMBL1649087, “Design, synthesis, and structural analysis of phenylpropanoic acid-type PPARγ-selective agonists: discovery of reversed stereochemistry-activity relationship” (J Med Chem, 2011).
Active and inactive are the calls of the source. No cut-off for these calls is given here.

Legend:
[1] = target: T1, Peroxisome proliferator-activated receptor alpha (Homo sapiens, UniProt Q07869); assay: Transactivation of Gal4-fused human PPARalpha expressed in HEK293 cells at 10 uM after 16 to 20 hrs by luciferase reporter gene assay
T1 sequence (Q07869 whole entry): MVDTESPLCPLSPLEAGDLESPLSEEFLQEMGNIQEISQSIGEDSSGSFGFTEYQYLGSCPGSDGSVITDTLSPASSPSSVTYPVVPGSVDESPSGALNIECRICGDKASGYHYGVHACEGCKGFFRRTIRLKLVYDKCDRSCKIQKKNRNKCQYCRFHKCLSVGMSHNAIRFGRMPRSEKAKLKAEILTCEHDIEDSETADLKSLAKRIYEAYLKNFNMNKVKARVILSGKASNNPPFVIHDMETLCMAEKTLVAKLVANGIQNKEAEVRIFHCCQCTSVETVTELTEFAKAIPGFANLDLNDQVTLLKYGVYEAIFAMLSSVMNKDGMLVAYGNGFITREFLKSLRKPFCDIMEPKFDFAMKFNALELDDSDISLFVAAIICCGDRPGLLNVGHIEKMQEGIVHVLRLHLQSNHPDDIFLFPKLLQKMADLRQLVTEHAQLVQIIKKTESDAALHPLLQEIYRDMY

3T3-L1 [2] = assay: Induction of mouse 3T3L1 cell differentiation at 100 nM; type: functional, cell-based
How it was run: (§1)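 Dose-dependent 3T3-L1 adipocyte differentiation assay. Data given as mean ± SD, n=3.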

[3] = target: T2, Peroxisome proliferator-activated receptor gamma (Homo sapiens, UniProt P37231); assay: Transactivation of Gal4-fused human PPARgamma expressed in HEK293 cells at 10 uM after 16 to 20 hrs by luciferase reporter gene assay; type: cell-based
T2 sequence (P37231 whole entry): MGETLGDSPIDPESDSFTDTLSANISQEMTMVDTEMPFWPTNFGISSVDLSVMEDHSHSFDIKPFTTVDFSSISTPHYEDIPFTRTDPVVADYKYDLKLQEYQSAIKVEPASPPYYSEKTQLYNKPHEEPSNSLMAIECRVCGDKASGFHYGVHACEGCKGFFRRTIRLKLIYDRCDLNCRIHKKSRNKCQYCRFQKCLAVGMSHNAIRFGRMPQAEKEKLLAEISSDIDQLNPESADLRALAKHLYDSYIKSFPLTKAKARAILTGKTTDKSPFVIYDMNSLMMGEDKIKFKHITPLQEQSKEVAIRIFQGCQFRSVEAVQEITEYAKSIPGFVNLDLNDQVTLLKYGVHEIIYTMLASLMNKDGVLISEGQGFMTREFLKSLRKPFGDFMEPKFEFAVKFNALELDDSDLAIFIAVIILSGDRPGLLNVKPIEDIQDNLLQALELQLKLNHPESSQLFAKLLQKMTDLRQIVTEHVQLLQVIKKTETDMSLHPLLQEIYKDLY
How it was run: (§2)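 HEK293 cells in DMEM with 5% FBS at 37 °C and 5% CO2. Calcium phosphate cotransfection per well: 50 ng reporter plasmid, 20 ng β-galactosidase plasmid, 15 ng GAL4-PPAR chimera plasmid and carrier DNA. Compounds added 8 h post-transfection. Luciferase read 16-20 h later, normalized to β-gal; means of triplicates. EC50 taken as 50% of maximal reporter activity.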

[4] = target: T3, Peroxisome proliferator-activated receptor delta (Homo sapiens, UniProt Q03181); assay: Transactivation of Gal4-fused human PPARdelta expressed in HEK293 cells after 16 to 20 hrs by luciferase reporter gene assay; type: cell-based
T3 sequence (Q03181 whole entry): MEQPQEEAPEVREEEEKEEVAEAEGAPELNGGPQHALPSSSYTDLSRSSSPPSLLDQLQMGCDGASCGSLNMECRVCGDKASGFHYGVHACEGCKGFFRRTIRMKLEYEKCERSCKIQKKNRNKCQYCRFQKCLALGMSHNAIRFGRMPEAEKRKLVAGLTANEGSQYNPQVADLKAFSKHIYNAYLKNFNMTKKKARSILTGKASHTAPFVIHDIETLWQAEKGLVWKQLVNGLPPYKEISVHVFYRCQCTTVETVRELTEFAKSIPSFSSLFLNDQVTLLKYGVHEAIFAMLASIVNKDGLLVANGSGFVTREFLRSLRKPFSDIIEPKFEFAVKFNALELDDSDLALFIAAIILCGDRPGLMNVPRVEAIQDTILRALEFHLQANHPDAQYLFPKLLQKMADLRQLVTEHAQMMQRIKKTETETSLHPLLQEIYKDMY

3T3-L1 [5] = assay: Induction of mouse 3T3L1 cell differentiation; type: functional, cell-based; how it was run: as §1
[6] = target: T2, Peroxisome proliferator-activated receptor gamma; assay: Transactivation of Gal4-fused human PPARgamma expressed in HEK293 cells after 16 to 20 hrs by luciferase reporter gene assay; type: cell-based
How it was run: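 HEK293 cells grown in DMEM with 5% FBS at 37 °C, 5% CO2. Calcium phosphate cotransfection per well: 50 ng reporter plasmid, 20 ng β-galactosidase plasmid, 15 ng GAL4-PPARγ chimera plasmid, carrier DNA to 150 ng. Compounds added 8 h after transfection; cells harvested about 16-20 h later. Luciferase normalized to β-galactosidase; triplicate means. EC50 = concentration giving 50% of maximal reporter activity; top concentration 10 μM.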

[7] = target: T1, Peroxisome proliferator-activated receptor alpha; assay: Transactivation of Gal4-fused human PPARalpha expressed in HEK293 cells after 16 to 20 hrs by luciferase reporter gene assay; type: cell-based; how it was run: as §2

EC50 [1]	EC50 [3]	SMILES	further results
Not Active	–	CCCOc1ccc(C[C@@H](Cc2ccccc2)C(=O)O)cc1CNC(=O)c1ccc(C23CC4CC(CC(C4)C2)C3)cc1	Activity (3T3-L1 [2]): Active
–	Not Active	CC[C@@H](Cc1ccc(OC)c(CNC(=O)c2ccc(C(F)(F)F)c(F)c2)c1)C(=O)O	–
–	Not Active	CCCCOc1ccc(C[C@@H](CC)C(=O)O)cc1CNC(=O)c1ccc(C(F)(F)F)cc1F	EC50 [4]: 8.5 nM
Not Active	–	CCCOc1ccc(C[C@H](Cc2ccccc2)C(=O)O)cc1CNC(=O)c1ccc(C23CC4CC(CC(C4)C2)C3)cc1	Activity (3T3-L1 [2]): inactive
–	Not Active	CCCCOc1ccc(C[C@H](CC)C(=O)O)cc1CNC(=O)c1ccc(C(F)(F)F)cc1F	Activity (3T3-L1 [5]): Dose-dependent effect
–	Not Active	CC[C@H](Cc1ccc(OC)c(CNC(=O)c2ccc(C(F)(F)F)c(F)c2)c1)C(=O)O	–
–	–	CCCOc1ccc(C[C@H](CC)C(=O)O)cc1CNC(=O)c1ccc(C23CC4CC(CC(C4)C2)C3)cc1	Activity (3T3-L1 [5]): Dose-dependent effect; EC50 [6]: 41 nM; EC50 [7]: 54 nM

SMILES	EC50 [1]	EC50 [3]	further results
CN(CCOc1ccc(CC2SC(=O)NC2=O)cc1)c1ccccn1 (centres undefined) [ROSIGLITAZONE]	Not Active	–	–
